Measured values published in ChEMBL document CHEMBL4725436, “Gibberellin JRA-003: A Selective Inhibitor of Nuclear Translocation of IKKα” (ACS Med Chem Lett, 2020).

Tests used:
CA46 = assay: Cytotoxicity against human CA46 cells assessed as reduction in cell viability measured after 24 hrs by CellTiter-Glo luminescent assay; type: functional, cell-based; settings: CA46, 24 h
Method in brief: (§1)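 High-throughput viability screen of test agents across a panel of 22 cancerous and noncancerous human cell lines. Viability was read by CellTiter-Glo luminescence.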

[1] = Inhibition of IKKalpha/IKKbeta in human HEK293T cells transfected with firefly luciferase gene assessed as inhibition of TNF-alpha-stimulated NF-kappaB signalling preincubated for 1 hr followed by TNF alpha stimulation measured after 3 hrs by luciferase reporter gene assay; type: cell-based; settings: HEK-293T
Method in brief: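 Commercial NF-κB-driven luciferase reporter assay in HEK 293T cells stimulated with TNFα. EC50 was derived from the luminescence readout.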

HEK-293T = assay: Cytotoxicity against human HEK293T cells assessed as reduction in cell viability measured after 24 hrs by CellTiter-Glo luminescent assay; type: cell-based; method in brief: as §1
[2] = Cytotoxicity against human Hs578Bst cells assessed as reduction in cell viability measured after 24 hrs by CellTiter-Glo luminescent assay; type: cell-based; method in brief: as §1
[3] = Cytotoxicity against human Hs888Lu cells assessed as reduction in cell viability measured after 24 hrs by CellTiter-Glo luminescent assay; type: cell-based; method in brief: as §1
[4] = Cytotoxicity against human Hs895SK cells assessed as reduction in cell viability measured after 24 hrs by CellTiter-Glo luminescent assay; type: cell-based; settings: Hs 895.Sk; method in brief: as §1
[5] = Cytotoxicity against human Hs895T cells assessed as reduction in cell viability measured after 24 hrs by CellTiter-Glo luminescent assay; type: functional, cell-based; method in brief: as §1
Hs-578T = assay: Cytotoxicity against human Hs-578T cells assessed as reduction in cell viability measured after 24 hrs by CellTiter-Glo luminescent assay; type: functional, cell-based; method in brief: as §1
PSN1 = assay: Cytotoxicity against human PSN1 cells assessed as reduction in cell viability measured after 24 hrs by CellTiter-Glo luminescent assay; type: functional, cell-based; settings: PSN1, 24 h; method in brief: as §1
HCC1599 = assay: Cytotoxicity against human HCC1599 cells assessed as reduction in cell viability measured after 24 hrs by CellTiter-Glo luminescent assay; type: functional, cell-based; settings: HCC1599, 24 h; method in brief: as §1
RCK8 = assay: Cytotoxicity against human RC-K8 cells assessed as reduction in cell viability measured after 24 hrs by CellTiter-Glo luminescent assay; type: functional, cell-based; settings: RCK8, 24 h; method in brief: as §1
SUD4 = assay: Cytotoxicity against human SU-DHL-4 cells assessed as reduction in cell viability measured after 24 hrs by CellTiter-Glo luminescent assay; type: functional, cell-based; settings: SU-DHL-4, 24 h; method in brief: as §1
NCI-H446 = assay: Cytotoxicity against human NCI-H446 cells assessed as reduction in cell viability measured after 24 hrs by CellTiter-Glo luminescent assay; type: functional, cell-based; settings: NCI-H446, 24 h; method in brief: as §1

| Structure (SMILES) | EC50 [1] | IC50 (CA46) | IC50 (HEK-293T) | IC50 [2] | IC50 [3] | IC50 [4] | IC50 [5] | IC50 (Hs-578T) | IC50 (PSN1) | IC50 (HCC1599) | IC50 (RCK8) | IC50 (SUD4) | IC50 (NCI-H446) | also measured |
| --- | --- | --- | --- | --- | --- | --- | --- | --- | --- | --- | --- | --- | --- | --- |
| Cc1cccc2c1[C@H](C(=O)O)[C@@]13CC(=O)[C@@](C)(CC[C@H]21)C3 | > 100 µM | > 10 µM | > 10 µM | > 10 µM | > 10 µM | > 10 µM | > 10 µM | > 10 µM | > 10 µM | > 10 µM | > 10 µM | > 10 µM | > 10 µM |  |
| C=C1[C@@H](O)[C@]23C[C@@]1(O)CC[C@H]2[C@@]12C=C[C@H](O)[C@@](C)(C(=O)O1)[C@H]2[C@@H]3C(=O)OC | > 100 µM | > 10 µM | > 10 µM | > 10 µM | > 10 µM | > 10 µM | > 10 µM | > 10 µM | > 10 µM | > 10 µM | > 10 µM | > 10 µM | > 10 µM |  |
| C=C1[C@@H](O)[C@]23C[C@@]1(O)CC[C@H]2c1ccc(O)c(C)c1[C@@H]3C(=O)OC | > 100 µM | > 10 µM | > 10 µM | > 10 µM | > 10 µM | > 10 µM | > 10 µM | > 10 µM | > 10 µM | > 10 µM | > 10 µM | > 10 µM | > 10 µM |  |
| C=C1C[C@]23C[C@@]1(O)CC[C@H]2c1cc2c(C(=O)O)coc2c(C)c1[C@@H]3C(=O)O | > 100 µM | > 10 µM | > 10 µM | > 10 µM | > 10 µM | > 10 µM | > 10 µM | > 10 µM | > 10 µM | > 10 µM | > 10 µM | > 10 µM | > 10 µM |  |
| COC(=O)/C=C/Oc1ccc2c(c1C)[C@H](C(=O)OC)[C@@]13CC(=O)[C@@](C)(CC[C@@H]21)C3 | > 100 µM | > 10 µM | > 10 µM | > 10 µM | > 10 µM | > 10 µM | > 10 µM | > 10 µM | > 10 µM | > 10 µM | > 10 µM | > 10 µM | > 10 µM |  |
| COC(=O)[C@H]1c2c(C)cccc2[C@H]2CC[C@@]3(C)C[C@]21CC3=O | > 100 µM | > 10 µM | > 10 µM | > 10 µM | > 10 µM | > 10 µM | > 10 µM | > 10 µM | > 10 µM | > 10 µM | > 10 µM | > 10 µM | > 10 µM |  |
| COC(=O)[C@H]1c2c(ccc(O)c2C)[C@@H]2CC[C@@]3(C)C[C@]21CC3=O | > 100 µM | > 10 µM | > 10 µM | > 10 µM | > 10 µM | > 10 µM | > 10 µM | > 10 µM | > 10 µM | > 10 µM | > 10 µM | > 10 µM | > 10 µM |  |
| COC(=O)[C@H]1c2c(cc3ccoc3c2C)[C@@H]2CC[C@@]3(C)C[C@]21CC3=O | > 100 µM | > 10 µM | > 10 µM | > 10 µM | > 10 µM | > 10 µM | > 10 µM | > 10 µM | > 10 µM | > 10 µM | > 10 µM | > 10 µM | > 10 µM |  |
| C=C1[C@@H]2OC(=O)[C@H]3c4c(C)cccc4[C@@H]4CC[C@]1(O)C[C@@]243 | > 100 µM | > 10 µM | > 10 µM | > 10 µM | > 10 µM | > 10 µM | > 10 µM | > 10 µM | > 10 µM | > 10 µM | > 10 µM | > 10 µM | > 10 µM |  |
| C=C1C[C@]23C[C@@]1(O)CC[C@H]2c1ccc(O)c(C)c1[C@@H]3C(=O)OC | > 100 µM | > 10 µM | > 10 µM | > 10 µM | > 10 µM | > 10 µM | > 10 µM | > 10 µM | > 10 µM | > 10 µM | > 10 µM | > 10 µM | > 10 µM |  |
| COC(=O)[C@H]1c2c(C)cccc2[C@@H]2CC[C@@]3(C)C[C@]21CC3=O | > 100 µM | > 10 µM | > 10 µM | > 10 µM | > 10 µM | > 10 µM | > 10 µM | > 10 µM | > 10 µM | > 10 µM | > 10 µM | > 10 µM | > 10 µM |  |

More lines, main results first:

| EC50 [1] | Structure (SMILES) | IC50 (CA46) | IC50 (HEK-293T) | IC50 [2] | IC50 [3] | IC50 [4] | IC50 [5] | IC50 (Hs-578T) | IC50 (PSN1) | IC50 (HCC1599) | IC50 (RCK8) | IC50 (SUD4) | IC50 (NCI-H446) | also measured |
| --- | --- | --- | --- | --- | --- | --- | --- | --- | --- | --- | --- | --- | --- | --- |
| > 100 µM | C=C1[C@@H](O)[C@]23C[C@@]1(O)CC[C@@H]2c1cccc(C)c1[C@@H]3C(=O)OC | > 10 µM | > 10 µM | > 10 µM | > 10 µM | > 10 µM | > 10 µM | > 10 µM | > 10 µM | > 10 µM | > 10 µM | > 10 µM | > 10 µM |  |
| > 100 µM | C=C1C[C@]23C[C@@]1(O)CC[C@H]2c1cc(Br)c(O)c(C)c1[C@@H]3C(=O)OC | > 10 µM | > 10 µM | > 10 µM | > 10 µM | > 10 µM | > 10 µM | > 10 µM | > 10 µM | > 10 µM | > 10 µM | > 10 µM | > 10 µM |  |
| > 100 µM | C=C1C[C@]23C[C@@]1(O)CC[C@H]2c1ccc(O/C=C/C(=O)OC)c(C)c1[C@@H]3C(=O)OC | > 10 µM | > 10 µM | > 10 µM | > 10 µM | > 10 µM | > 10 µM | > 10 µM | > 10 µM | > 10 µM | > 10 µM | > 10 µM | > 10 µM |  |
| > 100 µM | C=C1C[C@]23C[C@@]1(O)CC[C@@H]2c1cccc(C)c1[C@@H]3C(=O)OC | > 10 µM | > 10 µM | > 10 µM | > 10 µM | > 10 µM | > 10 µM | > 10 µM | > 10 µM | > 10 µM | > 10 µM | > 10 µM | > 10 µM |  |
| > 100 µM | C=C1C[C@]23C[C@@]1(O)CC[C@H]2c1cc2c(C(=O)OC)coc2c(C)c1[C@@H]3C(=O)OC | > 10 µM | > 10 µM | > 10 µM | > 10 µM | > 10 µM | > 10 µM | > 10 µM | > 10 µM | > 10 µM | > 10 µM | > 10 µM | > 10 µM |  |
| 55 µM | C=C1C(=O)[C@@]2(C)CC[C@@H]3c4cccc(C)c4[C@H](C(=O)OC)[C@@]13C2 |  | > 10 µM | > 10 µM | > 10 µM |  | > 10 µM |  | > 10 µM |  |  |  |  | EC50 (CA46): 0.46 µM; EC50 [4]: 9.5 µM; EC50 (Hs-578T): 4.8 µM; EC50 (HCC1599): 1.1 µM; EC50 (RCK8): 1.9 µM; EC50 (SUD4): 0.69 µM; EC50 (NCI-H446): 2.9 µM |
| 22 µM | C=C1C(=O)[C@@]2(C)CC[C@H]3c4cccc(C)c4[C@H](C(=O)OC)[C@@]13C2 |  |  |  | > 10 µM | > 10 µM | > 10 µM |  | > 10 µM |  |  |  |  | EC50 (CA46): 2.5 µM; EC50 (HEK-293T): 2.9 µM; EC50 [2]: 10 µM; EC50 (Hs-578T): 5.2 µM; EC50 (HCC1599): 1.4 µM; EC50 (RCK8): 0.97 µM; EC50 (SUD4): 0.62 µM; EC50 (NCI-H446): 2.1 µM |
| 57 µM | C=C1[C@@H]2OC(=O)[C@H]3[C@@H]4[C@@]5(C)C(=O)C=C[C@@]4(OC5=O)[C@@H]4CC[C@]1(O)C[C@]234 |  | > 10 µM | > 10 µM | > 10 µM | > 10 µM | > 10 µM | > 10 µM | > 10 µM |  |  |  |  | EC50 (CA46): 3.7 µM; EC50 (HCC1599): 5.5 µM; EC50 (RCK8): 4.3 µM; EC50 (SUD4): 3 µM; EC50 (NCI-H446): 5.9 µM |
| 1.7 µM | C=C1C(=O)[C@]23C[C@@]1(O)CC[C@H]2[C@@]12C=CC(=O)[C@@](C)(C(=O)O1)[C@H]2[C@@H]3C(=O)OC |  |  | > 10 µM | > 10 µM | > 10 µM | > 10 µM |  | > 10 µM |  |  |  |  | EC50 (CA46): 0.88 µM; EC50 (HEK-293T): 7.1 µM; EC50 (Hs-578T): 5.2 µM; EC50 (HCC1599): 0.83 µM; EC50 (RCK8): 0.072 µM; EC50 (SUD4): < 0.04 µM; EC50 (NCI-H446): < 0.04 µM |
